{"source": "ChEMBL document CHEMBL3351355", "about": "“Structure-affinity/activity relationships of 1,4-dioxa-spiro[4.5]decane based ligands at α1 and 5-HT1A receptors” (Eur J Med Chem, 2014)", "key": {"[1]": {"target": "T1, 5-hydroxytryptamine receptor 1A (Homo sapiens) (UniProt P08908)", "T1 sequence (whole entry)": "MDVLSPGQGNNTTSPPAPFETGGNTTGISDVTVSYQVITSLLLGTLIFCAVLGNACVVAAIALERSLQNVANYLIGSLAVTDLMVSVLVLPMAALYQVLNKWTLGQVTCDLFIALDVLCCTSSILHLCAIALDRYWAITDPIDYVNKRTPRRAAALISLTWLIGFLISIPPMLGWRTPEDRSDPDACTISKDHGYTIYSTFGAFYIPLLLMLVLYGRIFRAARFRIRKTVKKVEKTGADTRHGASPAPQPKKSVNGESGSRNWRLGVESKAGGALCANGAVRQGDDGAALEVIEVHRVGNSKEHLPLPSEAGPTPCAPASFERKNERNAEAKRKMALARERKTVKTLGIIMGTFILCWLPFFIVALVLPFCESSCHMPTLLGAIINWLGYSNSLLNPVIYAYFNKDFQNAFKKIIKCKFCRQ", "assay": "Agonist activity at human recombinant 5-HT1A receptor expressed in HeLa cells after 30 mins by [35S]GTPgammaS binding assay", "assay_type": "functional, cell-based", "method_in_brief": "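HeLa membranes expressing human 5-HT1A (50–70 µg protein) in 20 mM HEPES, 3 mM MgSO4, 120 mM NaCl pH 7.4 with 30 µM GDP; test drug 0.01 nM–10 µM, 20 min at 30 °C, then 200 pM [35S]GTPγS for 30 min at 30 °C. Nonspecific with 10 µM GTPγS; filtration and scintillation counting. Emax as % of maximal 8-OH-DPAT stimulation; pD2 = −log EC50.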"}, "[2]": {"target": "T1, 5-hydroxytryptamine receptor 1A (Homo sapiens)", "assay": "Agonist activity at human recombinant 5-HT1A receptor expressed in HeLa cells after 30 mins by [35S]GTPgammaS binding assay relative to control", "assay_type": "functional, cell-based", "method_in_brief": "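HeLa membranes (50–70 µg protein) in 20 mM HEPES, 3 mM MgSO4, 120 mM NaCl, pH 7.4, preincubated 20 min at 30 °C with 30 µM GDP and drug (0.01 nM–10 µM), then 200 pM [35S]GTPγS added for 30 min at 30 °C. Nonspecific binding with 10 µM GTPγS. Filtration and scintillation counting. Data expressed as % increase over basal, 8-OH-DPAT maximum = 100%. Emax and pD2 derived.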"}, "[3]": {"target": "T2, Alpha-1D adrenergic receptor (Rattus norvegicus) (UniProt P23944)", "T2 sequence (whole entry)": "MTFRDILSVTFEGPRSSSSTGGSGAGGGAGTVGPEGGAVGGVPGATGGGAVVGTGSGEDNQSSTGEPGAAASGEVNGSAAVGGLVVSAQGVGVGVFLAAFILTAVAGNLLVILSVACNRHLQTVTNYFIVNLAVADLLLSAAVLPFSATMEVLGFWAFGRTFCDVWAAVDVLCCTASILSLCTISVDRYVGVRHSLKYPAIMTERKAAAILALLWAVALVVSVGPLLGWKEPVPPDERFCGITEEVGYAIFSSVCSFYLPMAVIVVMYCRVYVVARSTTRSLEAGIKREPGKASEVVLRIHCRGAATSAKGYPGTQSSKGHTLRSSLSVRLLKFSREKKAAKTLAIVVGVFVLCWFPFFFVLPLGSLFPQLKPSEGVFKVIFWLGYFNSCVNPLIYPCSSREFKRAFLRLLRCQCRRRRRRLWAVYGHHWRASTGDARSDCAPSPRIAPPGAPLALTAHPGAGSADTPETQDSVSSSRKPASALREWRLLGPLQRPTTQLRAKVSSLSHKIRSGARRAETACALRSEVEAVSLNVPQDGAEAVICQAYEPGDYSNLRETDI", "assay": "Antagonist activity at alpha1D adrenoceptor in Wistar rat thoracic aorta assessed as noradrenaline-induced contractions after 30 mins"}, "[4]": {"target": "T3, Alpha-1D adrenergic receptor (Homo sapiens, UniProt P25100)", "T3 sequence (P25100 whole entry)": "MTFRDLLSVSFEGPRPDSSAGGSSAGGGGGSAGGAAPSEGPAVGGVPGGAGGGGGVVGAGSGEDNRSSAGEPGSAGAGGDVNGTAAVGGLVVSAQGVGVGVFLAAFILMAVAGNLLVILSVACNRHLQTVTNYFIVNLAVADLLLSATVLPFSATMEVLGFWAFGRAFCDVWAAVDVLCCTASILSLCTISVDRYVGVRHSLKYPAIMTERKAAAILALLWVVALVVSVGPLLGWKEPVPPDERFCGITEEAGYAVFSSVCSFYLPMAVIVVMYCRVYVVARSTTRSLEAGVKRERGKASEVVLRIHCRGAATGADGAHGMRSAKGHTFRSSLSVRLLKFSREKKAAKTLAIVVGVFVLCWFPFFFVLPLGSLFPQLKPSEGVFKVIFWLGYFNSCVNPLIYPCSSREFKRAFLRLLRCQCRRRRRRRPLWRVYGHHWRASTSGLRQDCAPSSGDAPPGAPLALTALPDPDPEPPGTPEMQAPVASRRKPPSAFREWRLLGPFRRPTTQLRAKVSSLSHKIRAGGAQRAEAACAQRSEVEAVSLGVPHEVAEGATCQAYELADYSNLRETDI", "assay": "Displacement of [3H]prazosin from human recombinant alpha1D adrenoceptor expressed in CHO cells after 30 mins by liquid scintillation counting", "assay_type": "cell-based", "method_in_brief": "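CHO cells were stably transfected by electroporation with each human α1 subtype. Membranes (70 µg protein) were incubated in 50 mM Tris pH 7.4 with 0.1–0.4 nM [3H]prazosin and competitor (1 pM–1 µM) for 30 min at 25 °C. Nonspecific binding with 10 µM tamsulosin. Filtration and scintillation counting. pKi from 2–3 experiments in duplicate.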"}, "Rattus norvegicus [5]": {"species_on_record": "Rattus norvegicus", "assay": "Selectivity ratio of Kb for alpha1B adrenoceptor in Wistar rat spleen to Kb for alpha1A adrenoceptor in Wistar rat vas deferans", "assay_type": "tissue-based"}, "Rattus norvegicus [6]": {"species_on_record": "Rattus norvegicus", "assay": "Selectivity ratio of Kb for alpha1D adrenoceptor in Wistar rat thoracic aorta to Kb for alpha1B adrenoceptor in Wistar rat spleen", "assay_type": "tissue-based"}, "[7]": {"target": "T4, Alpha-1A adrenergic receptor (Rattus norvegicus) (UniProt P43140)", "T4 sequence (whole entry)": "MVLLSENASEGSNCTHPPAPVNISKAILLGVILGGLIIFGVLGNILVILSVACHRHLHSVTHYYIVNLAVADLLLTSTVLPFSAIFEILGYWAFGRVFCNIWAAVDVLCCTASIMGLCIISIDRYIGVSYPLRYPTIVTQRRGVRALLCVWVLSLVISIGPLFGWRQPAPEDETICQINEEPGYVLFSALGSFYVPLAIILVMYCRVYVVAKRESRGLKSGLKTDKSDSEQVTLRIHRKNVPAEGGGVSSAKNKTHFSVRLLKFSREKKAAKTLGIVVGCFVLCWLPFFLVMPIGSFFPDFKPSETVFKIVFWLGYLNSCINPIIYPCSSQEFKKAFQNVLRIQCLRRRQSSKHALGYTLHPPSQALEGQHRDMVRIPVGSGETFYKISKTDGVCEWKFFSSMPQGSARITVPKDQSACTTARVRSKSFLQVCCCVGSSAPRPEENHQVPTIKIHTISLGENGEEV", "assay": "Antagonist activity at alpha1A adrenoceptor in Wistar rat vas deferans assessed as noradrenaline-induced contractions after 30 mins"}}}
{"smiles": "COc1ccccc1N1CCN(CC2COC3(CCN(C(=O)C4CCCCC4)CC3)O2)CC1", "note": "(configuration not stated)", "values": [{"measurement": "pD2", "setting": "[1]", "result": 7.29}, {"measurement": "Emax", "setting": "[2]", "result": 33, "unit": "%"}, {"measurement": "pKb", "setting": "[3]", "result": 7.02}, {"measurement": "Ki", "setting": "[4]", "result": 39.8, "unit": "nM"}, {"measurement": "Ratio", "setting": "Rattus norvegicus [5]", "result": 2.4}, {"measurement": "Ratio", "setting": "Rattus norvegicus [6]", "result": 0.49}, {"measurement": "pKb", "setting": "[7]", "result": 6.95}]}
